Reference: ChEMBL document CHEMBL1124727, “Neuronal mapping of the heart with 6-[18F]fluorometaraminol” (1990)

Legend:
Canis familiaris [1] = species: Canis familiaris; assay: Normalized FMR Concentration in posterior wall of heart of phenol treated canine myocardium; assay type: functional, Canis lupus familiaris
Summary of the method: (§1)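 Mongrel dogs, LV anterior epicardium (LAD region) painted with 88% phenol in ethanol (v/v); 4–7 days later FMR iv, killed 1 h post by pentobarbital/KCl overdose. LV cut into ~1 cm transverse slices, then radial segments, gamma counted; % kg dose/g normalized to highest-activity segment (atria = 100%). Affected area = mean of three lowest contiguous segments in each of two midbasal slices; controls N = 3, treated N = 5.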

Canis familiaris [2] = assay: Tissue concentration in dog muscle after iv administration; assay type: functional, Canis lupus familiaris
Summary of the method: (§2)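 Mongrel dogs (two female, 15.0 and 18.6 kg, 0.45 mCi; two male, 2.0 mCi) given FMR as iv cephalic-vein bolus in 2.0 mL sterile 0.15 M acetate buffer, pH 4.5. Killed 1 h later by iv pentobarbital; tissues washed in saline, blotted, weighed, gamma counted 1 min. Expressed as % kg dose/g, N = 4 (muscle, pancreas, kidney N = 2).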

Canis familiaris [3] = assay: Tissue concentration of the compound in dog adrenal cortex after iv administration; assay type: functional, Canis lupus familiaris; summary of the method: as §2
Canis familiaris [4] = assay: Tissue concentration in dog blood after iv administration; assay type: functional, Canis lupus familiaris; summary of the method: as §2
Canis familiaris [5] = assay: Tissue concentration in dog right atrium after iv administration; assay type: functional, Canis lupus familiaris, Cardiac atrium; summary of the method: as §2
Canis familiaris [6] = assay: Tissue concentration in dog kidney after iv administration; assay type: functional, Canis lupus familiaris; summary of the method: as §2
Canis familiaris [7] = species: Canis familiaris; assay: Normalized FMR Concentration in anterior wall of heart of phenol treated canine myocardium; assay type: functional, Canis lupus familiaris; summary of the method: as §1
Canis familiaris [8] = assay: Tissue concentration in dog adrenal medulla after iv administration; assay type: functional, Canis lupus familiaris; summary of the method: as §2
Canis familiaris [9] = assay: Tissue concentration in dog pancreas after iv administration; assay type: functional, Canis lupus familiaris; summary of the method: as §2
Canis familiaris [10] = assay: Tissue concentration in dog right ventricle after iv administration; assay type: functional, Canis lupus familiaris, Heart right ventricle; summary of the method: as §2
Canis familiaris [11] = assay: Tissue concentration in dog left atrium after iv administration; assay type: functional, Canis lupus familiaris, Cardiac atrium; summary of the method: as §2
Canis familiaris [12] = assay: Tissue concentration in dog lung after iv administration; assay type: functional, Canis lupus familiaris; summary of the method: as §2
Canis familiaris [13] = assay: Tissue concentration in dog left ventricle after iv administration; assay type: functional, Canis lupus familiaris, Heart left ventricle; summary of the method: as §2
Canis familiaris [14] = assay: Tissue concentration in dog liver after iv administration; assay type: functional, Canis lupus familiaris; summary of the method: as §2
Canis familiaris [15] = assay: Tissue concentration in dog spleen after iv administration; assay type: functional, Canis lupus familiaris; summary of the method: as §2
Canis familiaris [16] = assay: Tissue concentration in dog heart after iv administration; assay type: functional, Canis lupus familiaris
Canis familiaris [17] = assay: Tissue concentration in dog left ventricle to blood ratio after iv administration; assay type: functional, Canis lupus familiaris; summary of the method: as §2
Canis familiaris [18] = assay: Tissue concentration in dog thyroid after iv administration; assay type: functional, Canis lupus familiaris, Thyroid gland
Canis familiaris [19] = species: Canis familiaris; assay: Concentration of Endogenous NE and FMR from Midbasal Slices of Phenol-Treated Canine in posterior wall; assay type: functional, organism-based; conditions: Canis lupus familiaris
Summary of the method: (§3)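 Phenol-painted (88% phenol in ethanol, epicardial LV anterior wall near LAD) dogs, 4–7 days post surgery; sacrificed 1 h after iv FMR by pentobarbital/KCl overdose. Midbasal LV slices cut into radial segments, gamma counted; homogenized in cold 0.4 M perchloric acid, NE by HPLC-fluorescence. FMR normalized to highest-activity segment = 100%. Three lowest contiguous segments per slice averaged versus opposed segments; Student's t test.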

Rattus norvegicus [20] = assay: Neuronal selectivity expressed as Concentration in blood after iv administration in rat, pretreated with 6-hydroxydopamine (control = 0.065+/-0.005); assay type: functional, organism-based; conditions: tested as the 3H-labelled form
Rattus norvegicus [21] = assay: Neuronal selectivity expressed as Concentration in right ventricle after iv administration in rat, pretreated with 6-hydroxydopamine (control = 4.86+/-0.24); conditions: Heart right ventricle, tested as the 3H-labelled form
Rattus norvegicus [22] = assay: Neuronal selectivity expressed as Concentration in left ventricle after iv administration in rat, pretreated with 6-hydroxydopamine (control = 4.10+/-0.23); conditions: Heart left ventricle, tested as the 3H-labelled form
Canis familiaris [23] = species: Canis familiaris; assay: Concentration of Endogenous NE and FMR from Midbasal Slices of Phenol-Treated Canine in anterior wall; assay type: functional, organism-based; conditions: Canis lupus familiaris; summary of the method: as §3
Rattus norvegicus [24] = assay: Neuronal selectivity expressed as Concentration in rigt atrium after iv administration in rat, pretreated with 6-hydroxydopamine (control = 4.86+/-0.68); conditions: Cardiac atrium, tested as the 3H-labelled form
Rattus norvegicus [25] = assay: Neuronal selectivity expressed as Concentration in left atrium after iv administration in rat, pretreated with 6-hydroxydopamine (control =4.75+/-0.28); conditions: Cardiac atrium, tested as the 3H-labelled form
Rattus norvegicus [26] = assay: Neuronal selectivity expressed as Concentration in spleen after iv administration in rat, pretreated with 6-hydroxydopamine (control = 0.85+/-0.005); assay type: functional, organism-based; conditions: tested as the 3H-labelled form

Row | SMILES | [3H] concentration (Canis familiaris [4]) [% kg dose g-1] | [3H] concentration (Canis familiaris [8]) [% kg dose g-1] | [3H] concentration (Canis familiaris [12]) [% kg dose g-1] | [3H] concentration (Canis familiaris [14]) [% kg dose g-1] | [3H] concentration (Canis familiaris [15]) [% kg dose g-1] | [3H] concentration (Canis familiaris [16]) [% kg dose g-1] | [3H] concentration (Canis familiaris [17]) [% kg dose g-1] | [3H] concentration (Canis familiaris [18]) [% kg dose g-1] | further results
1 | CC(N)C(O)c1cc(O)ccc1F (centres undefined) | 0.04 | 9.89 | 0.26 | 0.33 | 0.69 | – | – | – | [3H] concentration (Canis familiaris [1]): 53.8 % kg dose g-1; [3H] concentration (Canis familiaris [2]): 0.07 % kg dose g-1; [3H] concentration (Canis familiaris [3]): 0.59 % kg dose g-1; [3H] concentration (Canis familiaris [5]): 1.44 % kg dose g-1; [3H] concentration (Canis familiaris [6]): 0.41 % kg dose g-1; [3H] concentration (Canis familiaris [7]): 14.5 % kg dose g-1; [3H] concentration (Canis familiaris [9]): 0.6 % kg dose g-1; [3H] concentration (Canis familiaris [10]): 0.89 % kg dose g-1; [3H] concentration (Canis familiaris [11]): 1.54 % kg dose g-1; [3H] concentration (Canis familiaris [13]): 1.24 % kg dose g-1
2 | CC(N)C(O)c1ccc(I)c(O)c1 (centres undefined) | 0.04 | 0.45 | 0.25 | 0.5 | 0.26 | 0.17 | 4 | 0.2 | –
3 | CC(N)C(O)c1cc(O)ccc1I (centres undefined) | 0.05 | 0.2 | 0.26 | 0.49 | 0.08 | 0.05 | 1 | 0.06 | –
4 | NC[C@H](O)c1ccc(O)c(O)c1 | – | – | – | – | – | – | – | – | Concentration (Canis familiaris [19]): 1460 ng/g; Concentration (Rattus norvegicus [20]): 0.052 % dose g-1; Concentration (Rattus norvegicus [21]): 0.41 % dose g-1; Concentration (Rattus norvegicus [22]): 0.6 % dose g-1; Concentration (Canis familiaris [23]): 303 ng/g; Concentration (Rattus norvegicus [24]): 0.29 % dose g-1; Concentration (Rattus norvegicus [25]): 0.39 % dose g-1; Concentration (Rattus norvegicus [26]): 0.25 % dose g-1
